Results on 9 compounds are retold here after ChEMBL document CHEMBL1932954, “An expedient synthesis of honokiol and its analogues as potential neuropreventive agents” (Bioorg Med Chem Lett, 2012).

Activity calls are given as the source filed them. The calls are words filed in the database; no cut-off is given here.

The subject of data set [1] is SH-SY5Y. Description: Neuroprotective activity in human SH-SY5Y cells assessed as inhibition of MPP+-induced cell death after 24 hrs by MTT assay. Format: functional, cell-based. In short, it runs like this: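 SH-SY5Y neuroblastoma cells co-treated with MPP+ (1 mM) and compound (10–30 µM) at the same time for 24 h. MTT read-out, given as percent viability versus control without MPP+. Mean ± SEM, n = 4; ANOVA.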

Data set [2] relates to SH-SY5Y. The experiment in a line: Neuroprotective activity in human SH-SY5Y cells assessed as inhibition of CHP and TBHP-induced cell death at 10 uM incubated for 30 mins prior to challenge measured after 3 hrs by MTT assay. In kind it is functional, cell-based. In short, it runs like this:
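SH-SY5Y human neuroblastoma cells pretreated with compound at 10 µM for 30 min, then exposed to cumene hydroperoxide (CHP) or tert-butyl hydroperoxide (TBHP) at 300 µM for 3 h. Viability read by MTT and expressed relative to untreated control set as 100%. Mean ± SEM, n = 3; ANOVA.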
A general note: Formazan colour is commonly taken as a measure of viable cells.

Data set [3] deals with SH-SY5Y. The experiment in a line: Neuroprotective activity in MPP+-stimulated human SH-SY5Y cells assessed as cell survival at 30 uM measured 24 hrs after MPP+-challenge by MTT assay. Format: functional. The note with it: read-out: Survival. The procedure, abridged: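 SH-SY5Y neuroblastoma cells were co-treated with MPP+ (1 mM) and test compound (10–30 µM) for 24 h, with no pretreatment. Viability was read by MTT assay and given as percent of control without MPP+. Values are mean ± SEM, n = 4, compared by ANOVA.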

Data set [4] is described as follows: Cytotoxicity against human SH-SY5Y cells assessed as cell viability at 300 uM by MTT assay. In kind it is cell-based. The note with it: read-out: Activity. In short, it runs like this: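 SH-SY5Y human neuroblastoma cells were exposed to cumene hydroperoxide (CHP) or tert-butyl hydroperoxide (TBHP) at 300 µM for 3 h. Viability was read by MTT assay and expressed relative to untreated control cultures set as 100%. Values are mean ± SEM, n = 3, compared by ANOVA.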

Regarding `C=CCc1cc(-c2cccc(O)c2CC=C)ccc1O`, in data set [1], the inhibition entry was “Dose-dependent effect”. Besides, the inhibition result in data set [2] is “Active”. Also, the viability at 30 µM in data set [3] turned out to be 79%.
In the case of `CC(C)(C)OO` [TERT-BUTYL HYDROPEROXIDE], the viability at 300 µM in data set [4] was found to be 72%.
Take `C=CCc1ccc(O)c(-c2ccc(O)c(CC=C)c2)c1`: the inhibition entry in data set [1] is “Dose-dependent effect”. Also, in data set [2], the inhibition entry was “Active”.
Consider `C=CCc1cc(-c2cc(CCC)ccc2O)ccc1O`, for which the inhibition result in data set [1] was “Dose-dependent effect”. Further, the inhibition entry in data set [2] was “Active”. For the same compound, the viability at 30 µM in data set [3] is 83%.
As to `CC(C)(OO)c1ccccc1` [CUMENE HYDROPEROXIDE], in data set [4], the viability at 300 µM stood at 64%.
`C#CCc1ccc(O)c(-c2ccc(O)c(CC=C)c2)c1`: the inhibition entry in data set [1] is “Dose-dependent effect”. Moreover, the inhibition result in data set [2] is “Active”. Further, in data set [3], the viability at 30 µM is 80%.
The corresponding values for `CCCc1ccc(O)c(-c2ccc(O)c(CCC)c2)c1` are “Dose-dependent effect”, “Active” and 91%.
The corresponding values for `C=CCc1ccc(O)c(-c2ccc(O)c(CCC)c2)c1` are “Dose-dependent effect”, “Active” and 87%.
On to `C=CCc1cc(-c2ccc(O)c(CC=C)c2)ccc1O`, for which the inhibition result in data set [1] was “Dose-dependent effect”. The inhibition entry in data set [2] was “Active”.
